Our source for the Drug uptake and bioavailability values is ChEMBL document CHEMBL3997798, “Novel Selective Estrogen Receptor Downregulators (SERDs) Developed against Treatment-Resistant Breast Cancer” (J Med Chem, 2017).

The test system of one series is Plasma. Description: Drug uptake in mouse plasma at 100 mg/kg, po via gavage at 0.5 to 4 hrs post dose by LC-MS/MS analysis. Type of series: ADME, organism-based. As to conditions: in vivo; call rule not given here. An outline of the steps: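 Plasma concentrations in mice were measured at 0.5 and 4 h after a 100 mg/kg oral dose given as a 0.5% CMC suspension.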
A short description of series [1]: Oral bioavailability in rat. As to conditions: in vivo. It counts as ADME, organism-based.

Molecules are shown by their SMILES.

As for `Cc1ccc(C(=O)c2sc3cc(O)ccc3c2Oc2ccc(/C=C/C(=O)O)cc2)c(C)c1`, the Drug uptake entry in the series on Plasma is on record as “Active”.

Take `Cc1cc(Cl)cc(C)c1C(=O)c1sc2cc(O)ccc2c1Oc1ccc(/C=C/C(=O)O)cc1`: the Drug uptake result in the series with Plasma is reported as “Active”.

For the compound `Oc1ccc2c(c1)CC[C@H](c1ccccc1)[C@@H]2c1ccc(OCCN2CCCC2)cc1` [LASOFOXIFENE], the bioavailability (as a rule, the share of a dose that reaches the circulation, judged against a reference dose that is usually intravenous) in series [1] is above 60%.

Take `Cc1cc(F)cc(C)c1C(=O)c1sc2cc(O)ccc2c1Oc1ccc(/C=C/C(=O)O)cc1` [RINTODESTRANT]: the Drug uptake entry in the series on Plasma was “Active”.
